Results from different studies.
Compare with care: the assays were run in different laboratories.
Observed: cell growth or viability

`O=c1[nH]c2cc(-c3ccccc3)sc2c(=O)n1O` has a CC50 of over 50 µM (HFF; MTS; 7 days).
With `NCCNC(=O)CN1C(=O)Cc2c([nH]c3ccc(Br)cc23)-c2ccc(Cl)cc21` the CC50 was at least 100 µM (J774; WST-1; 24 h).
`O=c1[nH]c2sc(-c3ccc(Cl)cc3)cc2c(=O)n1O` has a CC50 of over 50 µM (HFF; MTS; 7 days).
`O=C(CN1C(=O)Cc2c([nH]c3ccc(Br)cc23)-c2ccc(Cl)cc21)NCCN1CCNCC1` has a CC50 of at least 100 µM (J774; WST-1; 24 h).
`N#Cc1nc(-c2ccccc2)oc1N1CCCC1CO` (stereo not drawn) gave a CC50 of over 150 µM (HFF; ATP luminescence).
The CC50 of `O=c1[nH]c2cc(-c3ccc(Cl)cc3)ccc2c(=O)n1O` is reported as over 50 µM (HFF; MTS; 7 days).
`Nc1nc2c(ncn2COCCO)c(=O)[nH]1` has a CC50 of over 150 µM (HFF; ATP luminescence; 14 days).
For `Cc1ccc(-c2nc(C#N)c(N(C)S(=O)(=O)c3ccc(C)cc3)o2)cc1`, the CC50 was 83.8 µM (HFF; ATP luminescence).
With `O=C1Cc2c([nH]c3ccc(Br)cc23)-c2ccc(Cl)cc2N1` the CC50 was over 200 µM (J774; WST-1; 24 h).
For `C[C@H]1[C@@H](O)O[C@@H]2O[C@@]3(C)CC[C@H]4[C@H](C)CC[C@@H]1[C@@]24OO3`, the CC50 was 51.3 µM (J774; ATP luminescence; 72 h).
`O=C(CN1C(=O)Cc2c([nH]c3ccc(Br)cc23)-c2ccc(Cl)cc21)NCCN1CCCCC1` gave a CC50 of at most 10 µM (J774; WST-1; 24 h).
With `CC1CCCN(S(=O)(=O)c2nc(-c3ccc(Br)cc3)oc2-c2ccc(Cl)cc2)C1` (stereo not drawn) the CC50 was 41.9 µM (HFF; ATP luminescence).
